Test results reported in PMC3076219 (European journal of immunology, 2009).
“Also recorded” adds a separate entry of the source.

Experiments:
neutrophils [1] = conditions: cited from earlier work
neutrophils [2] = assay: Neutrophil migration, 24-well Transwell; type: cell-based, human; conditions: Fig. 6H
In short: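 CFSE-labelled human neutrophils (5 µM, 5 min RT) at 5×10^6/mL in phenol-red-free RPMI 1640 with 1% FBS went in the Transwell upper chamber (3-µm pores). The lower chamber held test peptide (1 or 5 µM) or medium. Some cells were first preincubated 20 min with 10 µM CXCR2 antagonist. After 1 h at 37 °C, migrated cells were read at 495 nm against a standard curve. Quadruplicate; unpaired t-test.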

monocytes [3] = assay: Migration of monocytes, 24-well Transwell; type: cell-based, human; conditions: LL-37 5 µM, Fig. 7F
In short: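 CFSE-labelled monocytes or THP-1 cells (5 µM, 5 min RT) at 2×10^6/mL in phenol-red-free RPMI 1640 with 1% FBS went in the Transwell upper chamber (3-µm pores). Stimuli in the lower chamber included CXCL1 50 nM, WKYMVm 5 µM and ATP/BzATP 50 µM. Cells were used with or without 20 min preincubation with 10 µM CXCR2 antagonist. Incubation at 37 °C lasted 90 min for monocytes and 2 h for THP-1. Lower-well cells were read at 495 nm against a standard curve, in quadruplicate.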

neutrophils [4] = assay: Calcium mobilization of neutrophils; type: cell-based, human
neutrophils [5] = conditions: ref [27]; cited from earlier work
CXCR2 [6] = assay: CXCR2 surface expression on monocytes; type: cell-based, human; conditions: Supporting information Fig. 2
THP-1 cells = assay: Calcium mobilization in THP-1 cells; type: cell-based; conditions: Fig. 7C
In short: (§1)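 Peripheral blood monocytes (kit-isolated from PBMC, CD14-checked) or THP-1 cells at 10^7/mL were loaded with 5 µM Indo-1-AM for 7 min at 37 °C, then held 10 min at RT and washed in cold PBS. Cells were run at 2×10^6/mL in KRP (PBS, 1.5 mM CaCl2, 1.5 mM MgSO4). After baseline they got a first stimulus, then a second. Flow cytometry used 351 nm excitation and the 405:485 nm ratio, gating live cells. Three independent experiments.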

CXCR2 [7] = assay: CXCR2 surface expression on neutrophils, flow cytometry; type: cell-based, human; conditions: WKYMVm 1 µM, 10 µM, 100 µM; 3h; Fig. 2B
CXCR1 [8] = assay: CXCR1 surface expression on neutrophils, flow cytometry; type: cell-based, human; conditions: WKYMVm 1 µM, 10 µM, 100 µM; 3h; Fig. 2B
In short: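 Human blood neutrophils were isolated by dextran sedimentation and Ficoll (>95% CD16+) and held at 5×10^6/mL in RPMI 1640 with 1% FBS. They were treated 3h with a dose series (test peptide 1–10 µM; chemokines 1, 5, 10, 50 nM) or with 5 µM for 0.5–3h. Cells were blocked in 10% human serum and stained with anti-CXCR1-APC/anti-CXCR2-FITC or anti-P2X7-FITC, plus anti-CD16. Read-out was flow cytometry GMFI.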

neutrophils [9] = assay: Cross-desensitization of calcium mobilization of neutrophils; type: cell-based, human; conditions: WKYMVm first
FPR2 = FPR2 surface expression on monocytes; type: cell-based, human; conditions: Supporting information Fig. 2
monocytes [10] = assay: Calcium mobilization in monocytes; type: cell-based, human; conditions: ATP or WKYMVm first, then LL-37; Fig. 7D
In short: as §1

neutrophils [11] = conditions: ref [66]; cited from earlier work
CXCR2 [12] = conditions: indirect, inside-out signaling; ref [16]; cited from earlier work
CXCR1 [13] = conditions: indirect, inside-out signaling; ref [16]; cited from earlier work

For `O=C(Nc1ccc([N+](=O)[O-])cc1O)Nc1ccccc1Br` [SB225002], the “inhibition of neutrophil migration with CXCL1 or CXCL8” value (neutrophils [1]; SB225002, ref [27]) is listed as “dose dependent inhibition”, the “inhibition of CXCL1 and CXCL7 stimulated neutrophil migration” value (neutrophils [1]; ref [27]) is listed as “completely inhibited” and the “inhibition of CXCL8 stimulated neutrophil migration” value (neutrophils [1]; ref [27]) is listed as “partially inhibited”. For the same compound, the “migration of SB225002 treated controls” value (neutrophils [2]; SB225002 10 µM without LL-37) was “did not interfere with cell migration”, the “inhibition of LL-37-induced neutrophil migration” value (neutrophils [2]; SB225002 10 µM, 20 min pretreatment, LL-37 5 µM, p<0.05) was “completely inhibited; also recorded: completely block” and the “inhibition of LL-37-stimulated monocyte migration” value (monocytes [3]; SB225002 10 µM, 20 min preincubation) was “blocked”. For the same compound, the “reduction of [Ca2+]i for LL-37” value (neutrophils [4]; SB225002 10 µM, then 180 s later LL-37 5 µM, Fig. 6A) was over 90%, the “inhibition of calcium mobilization for ATP” value (neutrophils [4]; SB225002 10 µM, ATP 5 µM, Fig. 6F) was “not for fMLF (Fig. 6E), ATP” and the “inhibition of calcium mobilization for CXCL1” value (neutrophils [4]; SB225002 10 µM, CXCL1 10 nM, Fig. 6C) was “complete inhibition”. For the same compound, the “inhibition of calcium mobilization for CXCL7” value (neutrophils [4]; SB225002 10 µM, CXCL7 10 nM, Fig. 6B) was “complete inhibition”, the “inhibition of CXCL8 stimulation ([Ca2+]i)” value (neutrophils [4]; SB225002 10 µM, CXCL8 10 nM, Fig. 6D) was “about 50%” and the “inhibition of calcium mobilization for WKYMVm” value (neutrophils [4]; SB225002 10 µM, WKYMVm 5 µM, Fig. 6G) was “not for fMLF (Fig. 6E), ATP (Fig. 6F) or WKYMVm”. For the same compound, the “inhibition of calcium mobilization for fMLF” value (neutrophils [4]; SB225002 10 µM, fMLF 100 nM, Fig. 6E) was “not for fMLF” and the “inhibition of [Ca2+]i of neutrophils treated with CXCL1 or CXCL8” value (neutrophils [5]) was “dose dependent inhibition”.
With WKYMVm [reference compound] the “CXCR2 down-regulation on monocytes” value (CXCR2 [6]) was “down regulated FPR2 and CXCR2”, the “calcium signal in THP-1 cells” value (THP-1 cells) was “but not WKYMVm gives a robust calcium signal” and the “block of LL-37 induced signal by WKYMVm pretreatment” value (THP-1 cells; WKYMVm first, then LL-37, THP-1) was “does not block the LL-37 induced signal”. The CXCR2 surface expression (CXCR2 [7]) was “caused down-regulation of both CXCR2 and CXCR1 expression with similar kinetics”, the CXCR1 surface expression (CXCR1 [8]) was “caused down-regulation of both CXCR2 and CXCR1 expression with similar kinetics” and the “stimulation of migration of monocytes” value (monocytes [3]; CXCL1 50 nM, WKYMVm 5 µM, ATP 50 µM, BzATP 50 µM, 90 min, 37°C) was “only LL-37 stimulated migration of monocytes”. For the same compound, the “cross-desensitization of CXCL1 response by WKYMVm” value (neutrophils [9]; then CXCL1, Supporting information Fig. 3E-F) was “this was the case for CXCL1”, the “cross-desensitization of LL-37 response by WKYMVm” value (neutrophils [9]; then LL-37, Supporting information Fig. 3C-D) was “able to block LL-37 stimulated calcium mobilization” and the “calcium flux response in the absence of extracellular Ca2+” value (neutrophils [4]; PBS without calcium and magnesium, LL-37 5 µM, WKYMVm 5 µM, ATP 5 µM, Fig. 3C) was “capable of generating a calcium flux response”. The “FPR2 down-regulation on monocytes” value (FPR2) was “down regulated FPR2 and CXCR2” and the “cross-block of LL-37 stimulated calcium mobilization in monocytes” value (monocytes [10]) was “neither ATP nor WKYMVm cross-block LL-37 stimulated calcium mobilization”.
In the case of pertussis toxin [PTX], the “block of CXCL8, fMLF, LTB4, CXCL6, and MNCF stimulated neutrophil migration” value (neutrophils [1]; ref [33], [63], [65]) is given as “able to block” and the “block of FPR- and CXCR-induced oxidase activity of neutrophils” value (neutrophils [11]) is given as “able to block”.
For TNFα, the CXCR2 down-regulation (CXCR2 [12]) is listed as “cause down-regulation of CXCR2 and CXCR1” and the CXCR1 down-regulation (CXCR1 [13]) is listed as “cause down-regulation of CXCR2 and CXCR1”.
